# Rows were chosen to be rich in hits. Some 0.58% of all compounds tested hit in one or more screens of this group.
# zVAD death inh = inhibitors of zVAD-triggered necroptosis, primary screen, L929 cells; L929 zVAD necroptosis rescue, ATP luminescence, 24 h; with zVAD 60 µM; viability rescue, % at 10 µM; 0.38% of 220,000 active; AID 1377, 2008;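 active means activation, scaled between plate controls, above about 75%, limit read from the data; inactive means activation under that limit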;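 further: 0% = zVAD with DMSO and 100% = DMSO alone without zVAD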
# Mdm2 ligase inh = MDM2-luciferase reporter signal enhancers, primary screen, MDM2 E3 ligase inhibitor project, cell-based, luminescence, 1536-well; E3 ubiquitin-protein ligase Mdm2 (Homo sapiens), Q00987; cell-based MDM2 ubiquitination luciferase reporter, 2 h; 0 = plate control, 100 = twice control, blank-subtracted; signal enhancement, % at 5 µM; 0.11% of 210,000 active; AID 1230, 2008;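 active means signal enhancement of 30% or more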;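 further: luminescence tracks abundance of the self-degrading MDM2-luciferase fusion protein; higher signal means inhibition of MDM2 E3 ligase activity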
# Target sequence (Q00987 whole entry, looked up, the tested form may be a part): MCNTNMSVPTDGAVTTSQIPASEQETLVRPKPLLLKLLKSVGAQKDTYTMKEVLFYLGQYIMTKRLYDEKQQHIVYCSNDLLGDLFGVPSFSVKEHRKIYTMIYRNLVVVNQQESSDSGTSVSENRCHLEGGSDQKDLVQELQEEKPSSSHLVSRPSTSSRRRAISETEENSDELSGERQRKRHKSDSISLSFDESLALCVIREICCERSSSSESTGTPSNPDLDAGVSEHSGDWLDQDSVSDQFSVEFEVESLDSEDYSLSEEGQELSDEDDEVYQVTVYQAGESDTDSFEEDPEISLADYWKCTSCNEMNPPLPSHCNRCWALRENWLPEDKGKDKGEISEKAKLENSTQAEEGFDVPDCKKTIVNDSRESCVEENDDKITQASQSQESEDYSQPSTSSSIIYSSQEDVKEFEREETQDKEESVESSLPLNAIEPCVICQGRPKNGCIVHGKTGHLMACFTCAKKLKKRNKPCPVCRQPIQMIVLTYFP
#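 Test system: mammalian cells stably expressing self-ubiquitinating, self-degrading MDM2 E3–luciferase fusion; Amount: 2000 cells in each well; Medium: DMEM; Schedule: 4 h settle plus 2 h compound, 37 °C; Technique: SteadyLite luciferase luminescence after 15 min room-temperature reagent incubation; Benchmarks: plate control and blank wells.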
# TNF death inh = inhibitors of TNF-alpha triggered necroptosis, primary screen, cell-based, Jurkat FADD-/-, single concentration; Jurkat FADD-/- TNF necroptosis rescue, ATP luminescence, 24 h; 0 = TNF only, 100 = no-TNF cells; activation (protection from cell death), % at 10 µM; 0.068% of 220,000 active; AID 463075, 2010;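 active means activation, meaning protection from cell death, of at least 50% relative to plate controls; inactive means activation below 50%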;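 further: necroptosis triggered by 40 ng/mL TNF-alpha added together with compound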
# Rad51 HR inh = human RAD51 strand exchange inhibitors, primary screen, biochemical, fluorescence; AID 1385, 2008; hRad51 DNA strand exchange, fluorescence dequenching; inhibition, % at 10 µM; DNA repair protein RAD51 homolog 1 (Homo sapiens), Q06609; 0.085% of 200,000 active;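 active means inhibition above 40% at the single screening dose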;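 further: 0% = DMSO control wells and 100% = blanks with heterologous ssDNA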
#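 Assay system: Human Rad51 nucleoprotein filaments preassembled on unlabelled ssDNA | Reagent: Donor/quencher-labelled 47-bp dsDNA substrate | Doses: One concentration, 10 µM final | Times: 37 °C 15-min filament assembly, 30-min compound preincubation, 15-min exchange | Technique: Fluorescein emission 520 nm, excitation 485 nm | Benchmarks: Plate control and blank wells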
# Pf gametocyte = late stage P. falciparum gametocyte viability inhibitors, primary screen, ATP luminescence, HTS; 0.065% of 150,000 active; inhibition, % at 10.9 µM; P. falciparum stage V gametocytes, 24 h;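 active means inhibition above the mean plus 3 SD of compounds within the control limits, set per campaign, cut at about 38% in these data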;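 further: 0% = DMSO wells and 100% = medium only without gametocytes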
# Numbers without * were called inactive; . = no result given.
SMILES,zVAD death inh,Mdm2 ligase inh,TNF death inh,Rad51 HR inh,Pf gametocyte
COc1ccc(OCCC(=O)NCc2ccccc2)cc1,1,-4,1,-1,.
CSc1nnc(NC(=O)c2ccco2)s1,.,.,.,.,11
COC(=O)C1=C(C(=O)OC)[C@@H]2N(C)c3ccc(OC)cc3[C@@]23C[C@@H](C(=O)OC)N=C3N1,1,36*,1,8,16
O=S(=O)(N/N=C/c1ccc2c(c1)OCCO2)c1ccccc1,0,-11,-2,6,.
Cc1cc(C(=O)N/N=C/c2cccs2)no1,0,-12,2,.,0
O=C(NN1C(=O)c2ccccc2NC1c1ccoc1)c1ccccc1 (stereo not given),1,-7,0,48*,5
Cc1ccc(S[C@@H](CCN2CC[C@H](C(C)(C)C)CCC2=O)c2ccccc2)cc1,.,.,.,.,-2
Cn1cc(NC(=O)c2cc(NC(=O)c3cc(NC=O)cn3C)cn2C)cc1C(=O)NCCC(=N)N,0,9,2,48*,.
CC(C)CC(=O)/C=C/n1c(=S)oc2ccccc21,0,58*,-6,-14,7
COc1ccc(C2C(C(=O)N3CCN(C)CC3)c3cc(OC)c(OC)cc3C(=O)N2C)cc1 (stereo not given),4,31*,1,-2,-38
COc1ccc(N2CCN(CCC(N)=O)CC2)cc1,0,5,1,108*,.
Cc1ccc(/C=C2\C(=O)Nc3ccccc32)o1,78*,-14,0,-5,13
O=C(/C=C/c1ccc(Cl)c([N+](=O)[O-])c1)Nc1ccc(N2CCCC2)cc1,1,-2,1,55*,-16
COc1cc(C2NC(=O)NC(C)=C2C(C)=O)ccc1O (stereo not given),0,-8,2,0,-7
CC1C/C(=C/c2ccccn2)C(=O)/C(=C/c2ccccn2)C1 (stereo not given),32,46*,-15,-1,.
Cc1ccc(N2CCN(C(=O)c3cc(C(=O)c4ccccc4C)c[nH]3)CC2)c(C)c1,5,-6,-3,43*,-17
N#CCCCN1C(=O)C(O)(CC(=O)c2ccc3c(c2)OCCO3)c2ccccc21 (stereo not given),-1,-24,-1,-3,.
CCOC(=O)C1CCN(C(=S)Nc2cc(C)ccc2C)CC1,0,98*,1,-9,.
Cc1cc(C)nc(/N=C(\N)Nc2ccc(S(=O)(=O)Nc3nccc(C)n3)cc2)n1,3,-3,0,-7,9
Cc1ccc(S(=O)(=O)N2CCC(NC(=O)c3ccccc3)CC2)cc1,5,4,1,-1,.
COc1ccc(NC(=O)/C(Cl)=C(/Cl)S(=O)Cc2ccc(Cl)cc2)cn1 (stereo not given),14,39*,-14,2,-11
O=C(OCn1ncc(Br)c(Br)c1=O)c1ccccc1Cl,44,14,-14,-11,.
CCn1cc(/C=N/NS(=O)(=O)c2ccc(C)cc2)c(C)n1,0,-18,1,.,-16
Cn1c(=O)cc(OCC(=O)NCc2cccs2)c2ccccc21,4,35*,0,8,-6
CC(=O)N1CCc2ccc(S(=O)(=O)N3CCN(C)CC3)cc21,0,-9,1,2,16
SMILES,zVAD death inh,Mdm2 ligase inh,TNF death inh,Rad51 HR inh,Pf gametocyte
O=C(Nc1nccs1)c1cn(-c2ccccc2)nc1-c1ccncc1,11,-28,-1,10,69*
N#C/C(=C\c1c(F)cccc1Cl)S(=O)(=O)c1ccccn1,0,-14,-3,-4,3
COc1cc2c(cc1OC)CN(C(=S)Nc1ccc(C)cc1C)CC2,1,-7,2,4,48*
Cc1ccc(/C(C#N)=C\c2cn(C)c3ccccc23)cc1,0,-5,-2,62*,.
CC(=O)Nn1c(-c2ccccc2)cc2ccccc21,0,-14,-3,85*,22
O=C(NC(=S)NCc1nc2ccccc2[nH]1)c1ccccc1F,12,-6,3,11,12
Cn1cccc1C(=O)OCC(=O)NC(=O)NC1CCCCC1,5,0,14,3,9
COCCCNC(=O)c1c(N)n(-c2ccc3c(c2)OCO3)c2nc3ccccc3nc12,84*,-11,-3,-1,.
C=C[C@@H]1c2cccc(C)c2N(S(=O)(=O)c2ccc(C)cc2)[C@H](c2ccc(OC(C)=O)cc2)C1(C#N)C#N,.,.,.,.,7
Cc1ccc(S(=O)(=O)N(c2nc(N(C)C)nc(N(C)C)n2)n2cnnc2)cc1,2,-7,0,-6,-7
O=C(/C=C/c1cccnc1)/C=C/c1cccnc1,43,39*,6,9,.
c1csc(Cc2nc3ccccc3[nH]2)c1,14,0,65*,5,-21
Cc1cccc(C(=O)Nc2ccc(N3CCN(S(C)(=O)=O)CC3)cc2)c1,3,-2,0,.,3
CC(C)(C)c1ncc(S(=O)(=O)c2ccc(C(F)(F)F)cn2)c(N)n1,0,-14,0,-6,-6
CC(C)(C)NC(=O)NC(=O)COC(=O)CCC1CCCC1,1,.,1,46*,-25
O=C(O)c1c2c(nc3ccc(S(=O)(=O)N4CCC(C(=O)NC5CCCCCC5)CC4)cc13)CCCC2,0,2,-1,-22,14
COc1cccc(-c2[nH]nc3c2C(c2ccsc2)C(C#N)=C(N)O3)c1 (stereo not given),0,31*,-6,8,-11
CC(C)NC(=O)NC(=O)CSc1nnc(COc2ccccc2Cl)o1,1,5,-3,3,-40
C=CCn1c(O)c(C=Nc2ccc(CN3CCCCC3)cc2)c(=O)[nH]c1=S,0,1,-5,-2,-1
O=C(OCC(=O)N1CCN(C(=O)c2ccco2)CC1)c1cn(-c2ccccc2)nc1-c1ccccc1,79*,-19,-11,9,.
CC(=O)Nc1ccc(NC(=O)c2c(C)c(-c3ccccc3)nc3ccccc23)cc1,.,.,.,.,-19
CCc1ccccc1NC(=S)N(CCc1ccncc1)C(C)C,0,-15,1,.,4
COc1cc(/C=C2/C(=N)N3OC(C)=CC3=NC2=O)ccc1OC(=O)c1ccco1,6,32*,2,3,13
C[n+]1cccc(/C=N/NC(=O)CC23CC4CC(CC(C4)C2)C3)c1,0,.,0,-14,-35
COc1ccc(Br)cc1C(=O)Nc1ccc(C(=O)O)cc1,-1,-6,0,1,17
